p-CIP stab down = lowers stability of the mouse p/CIP coactivator protein. F442A p/CIP-EGFP cells, EGFP fluorescence, 16 h. decrease of EGFP signal, % at 10 µM. 0.01% of 290,000 active. AID 1984;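 active = EGFP signal decrease of at least 30% at 10 µM or well 3 SD below plate mean, unless failing retest; inactive = the rest, including hits failing retest or dose response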
PHOSPHO1 inh = PHOSPHO1 (human) inhibition; inhibition, % at 13.3 µM; recombinant PHOSPHO1, absorbance phosphatase assay; Q8TCT1; 1.1% of 290,000 active; AID 1565; in the data active = inhibition above about 60%
Target sequence (Q8TCT1 whole entry, looked up): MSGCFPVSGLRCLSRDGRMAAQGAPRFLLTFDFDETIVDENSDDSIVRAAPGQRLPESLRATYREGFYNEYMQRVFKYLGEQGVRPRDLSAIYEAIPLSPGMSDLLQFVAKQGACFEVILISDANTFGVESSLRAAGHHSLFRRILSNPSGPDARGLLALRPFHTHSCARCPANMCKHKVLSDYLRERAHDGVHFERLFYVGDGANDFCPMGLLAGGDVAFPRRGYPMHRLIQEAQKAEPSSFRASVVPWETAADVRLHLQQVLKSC
TbMetRS inhib = Trypanosoma brucei MetRS inhibition; purified T. brucei MetRS, ATP depletion, Kinase-Glo luminescence; inhibition, % at 11.9 µM; 0.4% of 360,000 active; AID 624268;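 active = inhibition above a per-plate cutoff of the control wells' mean inhibition plus 3 SD, cut at about 5.5% in these data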
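Test system: purified T. brucei MetRS enzyme. Also added: ATP, methionine and E. coli bulk tRNA substrates. Compound: 11.9 µM single point. Schedule: 15 min enzyme-compound preincubation, 2 h reaction, 10 min detection, 25 °C. Signal: luciferase luminescence of residual ATP, Kinase-Glo. Evaluation: percent inhibition versus plate control medians. Controls: DMSO wells, low control.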
A3G deaminase = blocks human APOBEC3G single-stranded DNA deamination; AID 493012; Q9HC16; 0.28% of 330,000 active; inhibition, % at 20 µM; recombinant A3G, ssDNA deamination FAM/TAMRA fluorescence;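 active = inhibition of at least 40% at 20 µM, with no more than 30% in the related APOBEC3A deaminase screen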
Target sequence (Q9HC16 whole entry, looked up): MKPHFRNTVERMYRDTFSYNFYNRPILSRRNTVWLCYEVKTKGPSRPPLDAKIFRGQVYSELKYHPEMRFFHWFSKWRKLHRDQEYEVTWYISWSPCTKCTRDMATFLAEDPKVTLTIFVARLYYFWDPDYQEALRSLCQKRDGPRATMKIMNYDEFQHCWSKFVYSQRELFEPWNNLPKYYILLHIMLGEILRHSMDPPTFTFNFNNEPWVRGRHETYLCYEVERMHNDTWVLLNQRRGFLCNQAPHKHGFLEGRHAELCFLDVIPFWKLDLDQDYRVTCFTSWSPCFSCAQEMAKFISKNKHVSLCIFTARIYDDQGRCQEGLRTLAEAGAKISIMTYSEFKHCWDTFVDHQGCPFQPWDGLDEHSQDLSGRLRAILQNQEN
APOBEC3A inh = inhibitors of human APOBEC3A DNA deaminase. P31941. recombinant A3A, FAM/TAMRA ssDNA deamination fluorescence. inhibition, % at 20 µM. 0.41% of 330,000 active. AID 493011;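 active = at least 40% inhibition at 20 µM here, with at most 30% in a related deaminase screen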
Hits are given with their value; i = inactive; nt = no result shown. Shown are actives, neighbours in structure and some others; about 1.8% of the full set was active somewhere.

SMILES | p-CIP stab down | PHOSPHO1 inh | TbMetRS inhib | A3G deaminase | APOBEC3A inh
COc1ccc(Cl)cc1NC(=O)CN1CCc2ccccc2C1 | i | nt | i | i | i
FC(F)(F)c1ccc(Nc2nnnc3ccccc23)cc1 | i | 61 | i | i | i
C[C@H](NC(=O)COc1ccccc1)C(=O)OCC(=O)c1cc2ccccc2o1 | nt | nt | i | nt | nt
CCN1C(=O)C(C(=O)c2ccccc2)SC1=S (stereo not given) | i | i | i | i | i
CCOC(=O)c1c(S(=O)(=O)N2CCCC(C(=O)Nc3ccc(C)cn3)C2)c(C)n(C)c1C (stereo not given) | i | 64 | i | i | i
COc1ccc(Cl)cc1NC(=O)CN(C)C(=O)c1cccc(S(=O)(=O)N2CCN(C)CC2)c1 | nt | nt | i | i | i
O=C(CCCN=C1NS(=O)(=O)c2ccccc21)OCC(=O)c1ccccc1Cl | nt | nt | i | i | i
O=C(NCCc1ccc(Cl)cc1)Nc1cccc(Cl)c1 | i | i | 7.0 | i | i
COc1ccccc1CN1CC(C(=O)N(C)CCc2nc3ccc(F)cc3[nH]2)CCC1=O (stereo not given) | i | 64 | i | i | i
Oc1ccc2ccccc2c1CN1CCOCC1 | i | 74 | i | i | i
Cc1csc(NC(=O)CCC(=O)N(CC(=O)NC2CCCCC2)c2ccccc2)n1 | i | i | i | i | i
CCOC(=O)C1CCN(C(c2cc3ccc(C)cc3[nH]c2=O)c2nnnn2C2CCCCC2)CC1 (stereo not given) | i | 92 | i | i | i
CCCc1nnc(NC(=O)Cn2c(=O)oc3cc(Br)ccc32)s1 | i | 100 | i | i | i
Cc1c2ccccc2cc[n+]1CCCS(=O)(=O)[O-] | i | i | i | i | i
O=C(Nc1ccccc1)C1=C[C@H](c2csc3ccccc23)C[C@H](OCc2ccc(CO)cc2)O1 | i | i | i | i | i
CC(NC(=O)NC(=O)c1ccc(F)cc1)C1CC1 (stereo not given) | nt | nt | i | i | i
Cc1ccccc1Nc1nnc(SCC(=O)NCc2ccco2)s1 | i | 87 | i | i | i
N#C/C(=C/c1ccc(Sc2nc3ccccc3[nH]2)o1)c1cccc(Br)c1 | i | i | 19 | i | i
O=C(CN1C2=NCCN2c2ccccc21)c1ccc(Br)cc1 | i | i | 5.9 | i | i
O=C(CSc1nc(-c2ccccc2)c(-c2ccccc2)o1)NC1CCS(=O)(=O)C1 (stereo not given) | i | i | i | i | i
O=C(CSc1ncccn1)c1ccccc1Br | i | 61 | i | i | i
S=c1[nH]nc(-c2ccc3ccccc3n2)n1-c1ccc2ncccc2c1 | i | 74 | i | i | i
Cc1c(C(=O)Nc2c(C)n(C)n(-c3ccccc3)c2=O)oc2ccc(Cl)cc12 | i | 71 | i | i | i
Cc1ccc(OCCSCc2nc3ccccc3[nH]2)cc1 | i | i | 6.8 | i | i
COc1ccc([C@H]2CN(c3ccccc3)C(=O)[C@@H]2CC(=O)Nc2ccccc2)cc1 | nt | nt | i | nt | nt
SMILES | p-CIP stab down | PHOSPHO1 inh | TbMetRS inhib | A3G deaminase | APOBEC3A inh
CCNC(=O)c1sc(=S)n(CC)c1N | i | i | i | i | i
O=[N+]([O-])c1ccc2nc(-c3ccc(Cl)cc3)n(OCc3ccccc3)c2c1 | i | 62 | i | i | i
Cc1ccc(-c2cc(-c3ccccc3)c3c(N)c(S(C)(=O)=O)sc3n2)cc1 | i | 82 | i | i | i
O=C1OCCN1CCNCc1cn(-c2ccc(F)cc2)nc1-c1ccccc1Cl | i | 60 | i | i | i
Cc1ccccc1C(=O)Nc1nnc(SCC(=O)NCc2ccco2)s1 | i | i | i | i | i
Cc1c(Cl)sn(-c2ccc(Cl)cc2)c1=O | i | i | i | 44 | i
CCCn1cnc2c(N)c(C)c(C)cc21 | i | 73 | i | i | i
O=C(O)C(Cc1ccccc1)N1C(=O)c2ccccc2C1=O (stereo not given) | i | i | i | i | i
CC(NC(=O)NC(=O)c1cccc([N+](=O)[O-])c1)C1CC1 (stereo not given) | i | 75 | i | i | i
O=C(C1=C[C@H](c2ccccc2)C[C@H](OCCCCO)O1)N1CCN(Cc2ccc3c(c2)OCO3)CC1 | i | i | i | i | i
c1ccc(CNc2nc(-c3cccnc3)nc3ccccc23)cc1 | i | i | i | i | i
CCn1c(-c2csc(-c3ccc(Cl)cc3)n2)n[nH]c1=S | i | 83 | i | i | i
CCN(CCNC(=O)C1CCN(c2nnc(-n3cccc3)s2)CC1)c1ccccc1 | i | i | i | i | i
Cc1nc2sc(C(=O)O)c(N)c2c2c1COC(C)(C)C2 | i | 66 | i | i | i
Cn1c(CC(=O)Nc2ccccc2)n[nH]c1=S | i | 60 | i | i | i
Cc1c(NC(=O)Nc2cccc(F)c2)c(=O)n(-c2ccccc2)n1C | i | 61 | i | i | i
CSC[C@H]1CN(Cc2ccccc2)C(=O)[C@@H]1CC(=O)Nc1ccccc1 | nt | nt | i | nt | nt
CCc1nc2c(OCCOc3ccc(F)cc3)cccn2c1N(C)C(=O)C(C)C | nt | nt | i | nt | nt
Cc1nnc(SCC(=O)Nc2ccc(N3CCOCC3)cc2)o1 | i | 63 | i | i | i
CC(=O)Nc1ccc(S(=O)(=O)NCCC(=O)N2CCc3ccccc32)cc1 | i | i | i | i | i
CC(C)(C)S(=O)(=O)N1C[C@H]2CC/C=C\C/C(c3ccccc3)=C\2[C@@H]1CCO | nt | nt | i | nt | nt
Cc1cc(C)c(N(CC(=O)NCc2ccccc2)C(=O)c2csnn2)c(C)c1 | i | i | i | i | i
Cc1ccccc1OCC(=O)NNC(=S)NC(=O)c1ccco1 | i | 99 | i | i | i
COC(=O)c1sc(NC(=O)c2c(-c3ccccc3)noc2C)nc1C | i | 66 | i | i | i
O=C1OCC(CO)(CO)N=C1NNc1ccccc1Cl | i | 82 | i | i | i
SMILES | p-CIP stab down | PHOSPHO1 inh | TbMetRS inhib | A3G deaminase | APOBEC3A inh
CN1CCN(C2CN(Cc3cn(Cc4ccccc4)nn3)S(=O)(=O)C2)CC1 (stereo not given) | nt | nt | i | nt | nt
CN1C(=O)CSC1=Nc1ccc(Br)cc1 | i | nt | i | i | i
COCCNC(=O)CN(C(=O)c1ccc(N2CCCC2)nc1)c1ccc(Cl)cc1 | i | i | i | i | i
Oc1ccc(Nc2nc(-c3ccccc3)nc3ccccc23)cc1 | i | i | i | i | i
COC(=O)[C@]12CCCCC=C1N(Cc1ccccc1)C(=O)[C@H](CC(=O)N1CCSCC1)C2 | nt | nt | i | nt | nt
CN(CCc1ccccn1)C(=O)CCC1CCCN(C(=O)c2cscn2)C1 (stereo not given) | i | i | i | i | i
Cc1ccccc1-n1c(-c2ccc3ccccc3n2)n[nH]c1=S | i | 71 | i | i | i
O=C(CSc1ncnc2c(-c3ccc(Cl)cc3)nsc12)c1ccccc1 | i | 73 | i | i | i
COC(=O)c1ccc(Cn2nc(-c3ccc(C)cc3)ccc2=O)cc1 | i | i | i | i | i
Cn1c(-c2sccc2OCc2ccc(Cl)cc2Cl)n[nH]c1=S | i | i | i | i | i
